Results on 25 compounds are retold here after PubChem BioAssay AID488902 (Broad Institute, 2010).

The source made the active and inactive calls.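 How the source made its calls: active means rising caspase curve whose AC50 is at most ten times the top dose tested; inconclusive means flat fit between 30 and 70%, or a poor fit; inactive means the rest.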

Assay [1] in a line: caspase activation in wild-type MEFs, dose response, counter-screen for A1 (Bcl2-A1) inhibitor project, cell-based, wild-type MEF, Caspase-Glo luminescence, dry powder (AID 488902). The note with it: wild-type MEF caspase activation, Caspase-Glo luminescence, 3 h. The method, boiled down: (§1)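 Material: wild-type mouse embryonic fibroblasts, unprimed by A1-BIM, not A1-dependent; quantity: 2500 cells/well; buffer or medium: RPMI-1640 plus 10% FBS; dosing: dose-response series from dry powder, 100 nL pinned per well; incubation: 3 h compound treatment at 37 °C, 1 h reagent step; detection: CaspaseGlo luminescence; read-out: caspase activation level in compound-treated cells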
On the technique in general: The purpose of a counterscreen is to sort out artefacts and off-target activity.

Assay [2] deals with wild-type MEF caspase activation, Caspase-Glo luminescence, 3 h. The description is as above. In outline:
as §1

As for `Nc1nc(F)nc2c1ncn2[C@@H]1O[C@H](CO)[C@@H](O)[C@H]1O`, the caspase activation in assay [1] (at 150 µM (top of the series)) is -0.43% (inactive).
For `COc1ccc(N(C(=O)CCl)C(C(=O)NCCc2ccccc2)c2cccs2)cc1Cl` (stereo not given), the AC50 in assay [2] is 15.5 µM.
Consider `C=C1[C@@H](C)[C@H]2[C@H](Cc3ccccc3)NC(=O)[C@]23[C@H](OC(C)=O)/C=C/[C@](C)(O)C(=O)[C@@H](C)C/C=C/[C@H]3[C@@H]1O`, for which the caspase activation in assay [1] (at 150 µM (top of the series)) was -0.119% (inactive).
Turning to `C=C1[C@@H](C)[C@H]2[C@H](Cc3ccccc3)NC(=O)[C@]23OC(=O)/C=C\[C@H](O)CCC[C@@H](C)C/C=C/[C@H]3[C@@H]1O`, in assay [1] (at 150 µM (top of the series)), the caspase activation is 0.465% (inactive).
On to `Cc1cccc(NC(=O)/C(C#N)=C/c2cn(CC(=O)NCc3ccco3)c3ccccc23)c1`, for which the AC50 in assay [2] is 4.34 µM.
With `Cc1c(C=O)c(C=O)c(C)n1Cc1ccccc1`, the caspase activation in assay [1] (at 150 µM (top of the series)) is 1.13% (inactive).
On the same count and under the same terms, then `CCSc1nnc(NC(=O)c2nc(S(=O)(=O)Cc3ccc(F)cc3)ncc2Cl)s1`, with -2.01% (inactive); and `Cn1c(=NC(=O)CCl)sc2ccccc21`, with 0.0802% (inactive).
Regarding `CCc1nnc(NC(=O)c2nc(S(=O)(=O)Cc3ccccc3)ncc2Cl)s1`, the caspase activation in assay [1] (at 150 µM (top of the series)) is -0.316% (inactive).
With `Cc1ccc(CS(=O)(=O)c2ncc(Cl)c(C(=O)Nc3nnc(C(C)C)s3)n2)cc1`, in assay [1] (at 150 µM (top of the series)), the caspase activation is -1.41% (inactive).
Turning to `O=C(Oc1cccc(/C=N/Nc2nc(Nc3ccccc3)nc(N3CCOCC3)n2)c1)c1ccco1`, in assay [1] (at 150 µM (top of the series)), the caspase activation is 0.0158% (inactive).
Same read-out and setting: then `O=C(CCl)N=c1sccn1Cc1ccccc1Cl`, with 0.637% (inactive); and `Cc1ccc(Sc2c([N+](=O)[O-])c(=O)n(C)c3ccccc23)cc1`, with 1.56% (inactive).
Same read-out and setting: then `Cc1c(CCOC(=O)c2ccc(N3CCOCC3)c([N+](=O)[O-])c2)sc[n+]1CC#N`, with 0.157% (inactive).
The same measure, in the same setting: to `CC(C)(C)n1nc(-c2ccc(Cl)cc2)c2c(N)ncnc21` belongs 2.53% (inactive).
With `COc1cccc(C(=O)C(C#N)=C(SC)SC)c1`, in assay [1] (at 150 µM (top of the series)), the caspase activation was -1.91% (inactive).
On to `CC(=O)N[C@H]1[C@H](O[C@H]2CC[C@@]3(C)C(CC[C@]4(C)C3CC=C3[C@@H]5CC(C)(C)CC[C@]5(C(=O)OC5OCC(O)C(O)C5O)C(O)C[C@]34C)C2(C)C)O[C@H](COC2OCC(O)C(OC3OCC(O)C(O)C3O)C2O)[C@@H](O[C@@H]2O[C@@H](C)[C@H](O)[C@@H](O)[C@H]2O[C@@H]2O[C@@H](C)[C@H](O)[C@@H](O)[C@H]2O)[C@@H]1O` (stereo not given in full), for which the caspase activation in assay [1] (at 135 µM (top of the series)) is -0.32% (inactive).
As for `CCOC(=O)CSC1=N/C(=C/c2ccc(-n3cncn3)cc2)C(=O)N1C(C)=O`, in assay [1] (at 150 µM (top of the series)), the caspase activation was 2.7% (inactive).
Same read-out and setting: then `C/C1=C/C(=O)O[C@@H]2C[C@@H](CC[C@H](C)/C=C\CC1)O[C@@](O)(C1CSC(=O)N1)C2` (stereo not given in full), with 0.912% (inactive).
Same read-out and setting: then `COc1cc(/C=C(/C#N)c2nc3ccccc3[nH]2)ccc1OCC(=O)Nc1ccccc1C(C)C`, with 0.773% (inactive); and `Cc1cccc(CS(=O)(=O)c2ncc(Cl)c(C(=O)Nc3nnc(C(C)C)s3)n2)c1`, with -1.13% (inactive).
Same read-out and setting: to `CC(=O)OC(C)(C)/C=C/C(=O)[C@](C)(O)C1[C@H](O)C[C@@]2(C)C3CC=C4C(C[C@H](O)C(=O)C4(C)C)[C@]3(C)C(=O)C[C@]12C` (stereo not given in full) belongs 0.64% (inactive).
As for `Cc1cc(C(=O)CCl)c(C)n1CCc1ccc(Cl)cc1`, the AC50 in assay [2] was 16.3 µM.
Still for that read-out and setting: to `COc1cc(CN2CCN(c3cc(C)ccc3C)CC2)ccc1O` belongs > 150 µM (inactive); to `CCc1cc2c(=O)c(-c3cnn(-c4ccccc4)c3)c(C)oc2cc1OCC(=O)Nc1cccc(C)c1`, 2.93 µM.

By AC50 is commonly meant the concentration giving half of the maximal activity seen.
